Reference: PubChem BioAssay AID1040 (The Scripps Research Institute Molecular Screening Center, 2008)
About 2,000 (1%) of roughly 200,000 compounds were called active. This is one part of a sample in which actives are shown more often than they occur.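 Rule for the calls: active = inhibition above the campaign mean inhibition of all tested compounds plus 3 SD (cut at about 20% in these data); inactive = the rest.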

Biological target: Neuropeptide Y receptor type 1 (Homo sapiens) (UniProt P25929)
Test: blockers of human neuropeptide Y Y1 receptor – cell-based, primary screen (AID 1040);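 note: 0% = DMSO wells given NPY plus isoproterenol and 100% = isoproterenol alone without NPY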
Conditions: HEK293-CNG Y1 cells, membrane potential fluorescence; at 3.6 µM; active compounds read high; NPY at EC95, then isoproterenol
Outline: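 Assay system: HEK293 cells with Y1 receptor plus CNG channel | Probe or stimulus: NPY (25 nM), isoproterenol (1 µM), Ro 20-1724 (25 µM) | Timing: Compound incubation 1 h at room temperature, readout 45 min post-stimulation | Measured by: Membrane-potential fluorescent dye readout | Benchmarks: High control isoproterenol alone, low control NPY with isoproterenol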

Sequence of Neuropeptide Y receptor type 1 (Homo sapiens) (P25929 whole entry, looked up): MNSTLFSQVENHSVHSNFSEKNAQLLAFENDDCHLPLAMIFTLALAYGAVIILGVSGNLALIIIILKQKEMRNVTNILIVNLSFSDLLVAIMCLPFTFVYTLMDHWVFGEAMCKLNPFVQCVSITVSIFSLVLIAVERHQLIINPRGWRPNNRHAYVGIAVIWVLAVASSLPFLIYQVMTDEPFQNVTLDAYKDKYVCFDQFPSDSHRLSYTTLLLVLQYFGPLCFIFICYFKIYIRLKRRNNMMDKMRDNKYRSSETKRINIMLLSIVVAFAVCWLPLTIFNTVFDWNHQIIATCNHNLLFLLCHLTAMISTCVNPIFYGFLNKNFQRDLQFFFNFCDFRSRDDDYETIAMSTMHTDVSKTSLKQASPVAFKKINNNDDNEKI

inhibition, active:
COc1ccc(-c2cc(C(=O)n3cnc4ccccc43)c3ccccc3n2)cc1 26.2%
c1ccc2c(NC3C4CC5CC(C4)CC3C5)nc(N3CCOCC3)nc2c1 (configuration not stated) 31.8%
CCCSc1nc(NCc2ccco2)c2c3c(sc2n1)COC(C)(CC)C3 (configuration not stated) 30.4%
Cc1cc(C(C)(C)C)oc1C(=O)N(CC(=O)NC1CCCC1)Cc1ccc(Cl)cc1 28.1%
C/C(=N\NC(=S)NCc1ccccc1)c1ccc(Cl)cc1 21.7%
Cc1ccccc1Nc1scc(-c2ccc(Br)cc2)[n+]1-c1ccccc1C 31.6%
Cc1ccc(SCCC(=O)OCC(=O)Nc2ncc(Cl)cc2Cl)cc1 20.4%
CCCc1[nH]nc2c1C(c1ccc(Br)s1)C(C#N)=C(N)O2 (configuration not stated) 68.6%
O=C1c2ccccc2C(=O)N1c1ccccc1S(=O)C(F)(F)F (configuration not stated) 21.4%
Cc1cc(C)c2c(-n3cccc3)c(NC(=O)OCc3ccccc3)sc2n1 36.9%
O=C(CN1C(=O)NC(Cc2ccccc2)(Cc2ccccc2)C1=O)NCC1CCCCC1 68.1%

inhibition, inactive:
COc1ccc(CCNc2nc(-c3cccc(NC(C)=O)c3)cs2)cc1OC 6.08%
c1ccc(Nc2nc(N3CCOCC3)c3ccccc3n2)cc1 3.28%
C/C(=N\N)c1c(-c2ccccc2)c2cc(Br)ccc2[nH]c1=O -0.69%
CCOC(=O)c1[nH]c2c(c1C)C(=O)CC(c1ccc(N(C)C)cc1)C2 (configuration not stated) 6.58%
Cc1ccc(OCC(=O)N/N=C/c2ccncc2)cc1 0.98%
CN(Cc1ccccc1)Cc1ccccc1F 0.6%
O=C(CN1CCN(CC(=O)Nc2ccc3c(c2)OCO3)CC1)Nc1ccc(F)cc1 -3.14%
COC(=O)C1=C(C)N(c2ccc(C)cc2)/C(=C/c2ccc(O)cc2)C1=O 2.2%
CCOC(=O)N1CCN(C(=O)c2cnc3n(c2=O)CCS3)CC1 -1.03%
COCCNC(=O)COc1ccc(C)c(C)c1 -3.6%
Cc1ccc(S(=O)(=O)N(C)CC(=O)OCC(=O)N2CC(=O)Nc3ccccc32)cc1 1.33%
N#C/C(=C\c1ccc(-c2cccc([N+](=O)[O-])c2)o1)C(=O)NCCN1CCOCC1 0.61%
Cc1ccc(CSc2nc3[nH]ncc3c(=O)[nH]2)cc1 7.17%
Cc1ccc(-n2nc3cc(Cl)c(NC(=O)c4ccco4)cc3n2)cc1 -10%
Cc1nn(C)c(C)c1Sc1ccccc1N -0.64%
CC(=O)Oc1c(C(=O)c2nnc(C)o2)c(=O)n(Cc2ccccc2)c2ccccc12 1.05%
Cc1noc(C)c1C(=O)N(CC(=O)NC1CCCC1)Cc1ccccc1F 1.99%
Cc1cccc(NC(=S)NC23CN4CN(CN(C4)C2)C3)c1 -0.45%
O=C(/C=C/c1ccccc1)Nc1nnc(SCC(=O)c2ccc3ccccc3c2)s1 -1.51%
Cc1ccc(-c2nnc(SCC(=O)N/N=C/c3cccs3)n2-c2ccc(C)cc2)cc1 0.85%
O=C(O)c1ccc(/C=N/NC(=O)c2ccc(Br)cc2)cc1 2.79%
O=C(NCc1ccncc1)NC12CC3CC(CC(C3)C1)C2 -6.14%
OCCCN1c2ccccc2Nc2nnc(-c3ccccc3)cc21 -7.91%
O=C(NCc1ccco1)c1nn2cccnc2c1Cl 1.08%
COc1cc(OC)c(C(=O)Nc2ccccc2-c2ccccc2)cc1OC 2.51%
COc1ccc2c3c(c(=O)oc2c1OCC(=O)C(C)(C)C)CCCC3 10.2%
CCOC(=O)CSc1nc2c(c(=O)n(C)c(=O)n2C)n1Cc1ccccc1F 1.86%
Cc1occc1C(=O)N1CCCc2ccccc21 1.99%
O=C(c1cc(-c2ccccc2O)on1)N1CCCC1 -3.05%
O=C(c1cc(-c2cccc(O)c2)on1)N1CCc2ccccc2C1 2.12%
CCn1c(COc2ccccc2)nnc1SCC(=O)NCc1ccco1 -4.68%
COc1ccc(C(=O)Nc2c(Cl)cc(Cl)cc2C(=O)N2CCC(C)CC2)cc1 7.28%
O=C(N/N=C/c1ccc(Br)o1)c1cncc(Br)c1 0.31%
COc1ccccc1OCc1ccc(C(=O)N2CCN(C)CC2)o1 6.16%
COn1c(-c2ccc(Cl)cc2Cl)nc2ncccc21 5.03%
CCc1cc2c(NC3CCCC3)ncnc2s1 -1.37%
